Measurements from different studies.
Lines come from different studies, so protocols differ.
KIT: Mast/stem cell growth factor receptor Kit (KIT, Homo sapiens, UniProt P10721)
KIT autoinhibited: Mast/stem cell growth factor receptor Kit, autoinhibited (KIT, Homo sapiens, UniProt P10721)
KIT D816V: Mast/stem cell growth factor receptor Kit (KIT, Homo sapiens, UniProt P10721, D816V)
KIT V559D/V654A: Mast/stem cell growth factor receptor Kit (KIT, Homo sapiens, UniProt P10721, V559D/V654A)

SMILES | target | observed | mode | technique | tested at | measurement | result
N#Cc1ccc(NC(=O)Nc2ccccc2)cc1 | KIT | cell-free assay |  | competition with immobilised ligand | 25 µM | remaining binding | 49%
C#Cc1cnc(Nc2ccnc(CO)c2)nc1Nc1ccccc1S(C)(=O)=NC#N (stereo not drawn) | Mast/stem cell growth factor receptor Kit (KIT, Homo sapiens, UniProt P10721, T670I/V559D) | cell-free assay |  |  | 1 µM | remaining signal | 79%
CN1CCN(C(=O)c2ccc(NC(=O)Nc3ccc(N(C)c4ccnc(Nc5ccc(CS(C)(=O)=O)cc5)n4)cc3)cc2)CC1 | KIT | binding |  | competition with immobilised ligand | 1 µM | remaining binding | 0%
C1=C/COCc2cc(ccc2OCCN2CCCC2)Nc2nccc(n2)-c2cccc(c2)COC/1 | KIT autoinhibited | binding |  |  | 0.1 µM | remaining binding | 17%
C=CC(=O)N1CCC([C@@H]2CCNc3c(C(N)=O)c(-c4ccc(Oc5ccccc5)cc4)nn32)CC1 | KIT | enzyme activity | inhibitor |  | 1 µM | inhibition | 17%
CCCCC(=O)Nc1ccc(-c2ccc3ncn(CCC)c(=O)c3c2)cn1 | KIT autoinhibited | binding |  | competition with immobilised ligand | 0.5 µM | remaining binding | 97%
C[C@H]1CC[C@H](n2c3cnccc3c3cnc(Nc4ccc5c(n4)CCN(C(=O)CO)C5)nc32)CC1 | KIT D816V | cell-free assay |  |  | 1 µM | remaining signal | 3.6%
COc1ccc2oc(-c3ccc4nc(N)oc4c3)c/c(=N\c3ccccc3NC(=O)CCN)c2c1 | KIT | binding |  |  | 1 µM | remaining binding | 111%
COc1ccc2[nH]c3c4[nH]c5ccc(OC)cc5c4c4c(c3c2c1)C(=O)NC4=O | Mast/stem cell growth factor receptor Kit (KIT, Homo sapiens, UniProt P10721, V559D) | binding |  |  | 1 µM | remaining binding | 9%
CC#CC(=O)N1CCC[C@H]1c1nc(-c2ccc(C(=O)Nc3ccccn3)cc2)c2c(N)nccn12 | KIT V559D/V654A | enzyme activity | inhibitor |  | 1 µM | inhibition | 0%
Cc1ccc(NC(=O)c2ccnc(C(F)(F)F)c2)cc1-c1cc(OCCO)nc(N2CCOCC2)c1 | KIT V559D/V654A | binding |  |  | 1 µM | remaining binding | 91%
CO[C@@H]1[C@H](N(C)C(=O)c2ccccc2)C[C@H]2O[C@]1(C)n1c3ccccc3c3c4c(c5c6ccccc6n2c5c31)C(=O)NC4 | KIT D816V | enzyme activity | inhibitor |  | 1 µM | inhibition | 96%
